Compound activity: PubChem, Broad Institute
The entries come from a sample that favours hits as a whole.
A1_apoptosis_2: compounds inhibiting A1, read as caspase activation; 24,000 tested, under 10 active; caspase activation, % (test concentration not listed); MEF A1-2A-BIM cells, caspase-Glo luminescence, 3 h; percent of clofoctol response, DMSO zero; in the data active means caspase activation above about 5.9%
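Test system – A1-2A-BIM-expressing MEF cells · Input – 2500 cells/well · Medium – RPMI-1640 growth medium with 10% FBS · Compound dosing – 50 nL pinned compound · Timing – 3 h compound exposure at 37 °C · Technique – Caspase-Glo luminescence (DEVD substrate) · Evaluation – Caspase-3/7 activity from luminescence increase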
INS-1E_ATP_HTS: INS-1E beta cell protection from cytokine death; AID 488910; INS-1E cytokine-induced death, ATP luminescence, 48 h; normalised: neutral wells 0, positive control 100; 20,000 tested, 0.1% active; protection from cytokine-induced ATP loss, % at 10 µM;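 active means mean replicate protection from cytokine-induced ATP loss at least 50% and at least 75% of replicates each reaching 50%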
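Material: INS-1E rat cells; Quantity: 8000 cells/well; Buffer or medium: phenol-red-free RPMI with 5% fetal bovine serum; Probe or stimulus: cytokine cocktail of IFN-γ, TNF-α and IL-1β; Compound dosing: single test concentration per compound, delivered by pin transfer; Incubation: 48 h co-treatment, 10 min post-lysis read; Signal: CellTiter-Glo luminescence.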
T_cruzi_intra: inhibitors of intracellular Trypanosoma cruzi | intracellular Trypanosoma cruzi in host cells, plate reader | activity score (inhibition), % at 5.01 µM | 22,000 tested, 4.9% active | AID 651903; in the data active means activity score above about 55%;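 further: parasites and compound incubated about four days before reading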
Numbers stand for hits; - = inactive; . = no result given.

SMILES A1_apoptosis_2 INS-1E_ATP_HTS T_cruzi_intra
C[C@@H]1CN([C@@H](C)CO)C(=O)c2cccc(NS(=O)(=O)c3ccc(F)cc3)c2O[C@H]1CN(C)Cc1ccccc1 . - -
C[C@@H]1CN([C@H](C)CO)C(=O)c2cccc(NC(=O)Nc3ccc4c(c3)OCO4)c2O[C@@H]1CN(C)Cc1ccc(Cl)c(Cl)c1 . - -
C[C@@H]1CCCCO[C@H](CN(C)Cc2ccc(C(=O)Nc3ccccc3N)cc2)[C@@H](C)CN([C@H](C)CO)C(=O)c2cc(NS(=O)(=O)c3cccs3)ccc2O1 - - -
C[C@H]1CN([C@@H](C)CO)C(=O)Cc2cc(NC(=O)Nc3ccccc3)ccc2O[C@@H]1CN(C)Cc1ccc(C(F)(F)F)cc1 - - -
C[C@H](CO)N1C[C@H](C)[C@H](CN(C)Cc2ccc(C(F)(F)F)cc2)Oc2ccc(NC(=O)Cc3cn(C)c4ccccc34)cc2C1=O - . -
C[C@@H]1CCCCO[C@@H](CN(C)C(=O)Cc2ccccc2)[C@@H](C)CN([C@@H](C)CO)C(=O)c2cc(NC(=O)Nc3ccccc3)ccc2O1 - . .
C[C@@H]1CN([C@H](C)CO)C(=O)Cc2cc(NC(=O)C3CCCCC3)ccc2O[C@H]1CN(C)Cc1ccc(-c2ccccc2)cc1 - - 57
C[C@@H]1CN([C@@H](C)CO)C(=O)c2cccc(NC(=O)NC3CCCCC3)c2O[C@@H]1CN(C)C(=O)Nc1ccc2c(c1)OCO2 - - -
C[C@H](CO)N1C[C@H](C)[C@H](CN(C)Cc2ccc(C(=O)Nc3ccccc3N)cc2)Oc2ccc(N(C)C)cc2C1=O - - -
Cc1ccc(S(=O)(=O)N(C)C[C@H]2Oc3c(NC(=O)c4ccc(-c5nccs5)cc4)cccc3C(=O)N([C@@H](C)CO)C[C@H]2C)cc1 . - -
CNC[C@H]1Oc2ccc(NC(=O)CCC(F)(F)F)cc2CC(=O)N([C@H](C)CO)C[C@H]1C - - -
C[C@H]1CN([C@@H](C)CO)C(=O)c2cccc(NS(C)(=O)=O)c2O[C@H]1CN(C)Cc1ccccc1 - - -
C[C@@H]1CN([C@@H](C)CO)C(=O)c2cc(NC(=O)Cc3ccccc3)ccc2O[C@@H](C)CCCCO[C@H]1CN(C)C(=O)Nc1ccccc1 - . .
Cc1noc(C)c1S(=O)(=O)Nc1cccc2c1O[C@@H](CN(C)C(=O)Nc1ccccc1)[C@@H](C)CN([C@@H](C)CO)C2=O - - -
C[C@@H]1CN([C@H](C)CO)C(=O)c2cc(NC(=O)Nc3ccc(F)cc3)ccc2O[C@H]1CN(C)C(=O)NC1CCCCC1 - - -
Cc1noc(C)c1S(=O)(=O)Nc1ccc2c(c1)C(=O)N([C@H](C)CO)C[C@H](C)[C@H](CN(C)C(=O)Nc1cccc3ccccc13)O2 . . -
C[C@@H]1CCCCO[C@@H](CN(C)Cc2ccncc2)[C@@H](C)CN([C@@H](C)CO)C(=O)c2cc(NC(=O)Nc3ccc(C(F)(F)F)cc3)ccc2O1 - . .
C[C@@H]1CN([C@H](C)CO)C(=O)c2cc(NC(=O)Cc3cn(C)c4ccccc34)ccc2O[C@@H]1CN(C)Cc1ccccc1 . - -
COc1ccc(NC(=O)Nc2ccc3c(c2)CC(=O)N([C@@H](C)CO)C[C@H](C)[C@H](CN(C)Cc2ccc(-c4ccccc4)cc2)O3)cc1 - - 71
C[C@H]1CN([C@@H](C)CO)C(=O)Cc2cc(NC(=O)Cc3ccccc3)ccc2O[C@@H]1CN(C)Cc1ccc2c(c1)OCO2 - - 57
COc1ccc(NC(=O)N(C)C[C@H]2Oc3ccc(NC(=O)CCC(F)(F)F)cc3CC(=O)N([C@H](C)CO)C[C@@H]2C)cc1 - . .
COc1ccc(S(=O)(=O)Nc2ccc3c(c2)C(=O)N([C@H](C)CO)C[C@H](C)[C@H](CN(C)C(=O)CCC(F)(F)F)OCCCC[C@@H](C)O3)cc1 - - -
C[C@@H]1CN([C@H](C)CO)C(=O)Cc2cc(NC(=O)Nc3ccc(F)cc3)ccc2O[C@H]1CN(C)CC1CCCCC1 . - 60
COc1ccc(NC(=O)N(C)C[C@@H]2OCCCC[C@H](C)Oc3ccc(NC(=O)Nc4ccc5c(c4)OCO5)cc3C(=O)N([C@@H](C)CO)C[C@@H]2C)cc1 - . .
Cc1noc(C)c1NC(=O)Nc1ccc2c(c1)C(=O)N([C@@H](C)CO)C[C@@H](C)[C@@H](CN(C)Cc1ccncc1)OCCCC[C@H](C)O2 - . .
SMILES A1_apoptosis_2 INS-1E_ATP_HTS T_cruzi_intra
C[C@H]1CN([C@@H](C)CO)C(=O)c2cccc(NC(=O)c3ccncc3)c2O[C@@H]1CN(C)Cc1ccccc1 . - 81
C[C@H]1CN([C@@H](C)CO)C(=O)c2cccc(NC(=O)c3nc4ccccc4s3)c2O[C@H]1CN(C)S(=O)(=O)c1ccc(F)cc1 . - 74
CNC[C@@H]1Oc2c(NC(=O)c3nc4ccccc4s3)cccc2C(=O)N([C@H](C)CO)C[C@H]1C - - -
C[C@@H]1CCCCO[C@H](CN(C)Cc2ccc(Cl)c(Cl)c2)[C@@H](C)CN([C@H](C)CO)C(=O)c2cc(NS(=O)(=O)c3ccc(Cl)cc3)ccc2O1 - - 64.4
C[C@@H]1CN([C@H](C)CO)C(=O)c2cc(NC(=O)NC3CCCCC3)ccc2O[C@@H]1CN(C)CC1CCCCC1 . - -
C[C@H]1CCCCO[C@@H](CN(C)CC2CCCCC2)[C@@H](C)CN([C@@H](C)CO)C(=O)c2cc(NC(=O)Nc3ccc(C(F)(F)F)cc3)ccc2O1 - . .
C[C@H]1CN([C@@H](C)CO)C(=O)c2cc(NS(=O)(=O)c3ccc(Cl)cc3)ccc2O[C@H]1CN(C)Cc1ccc(C(=O)Nc2ccccc2N)cc1 . - 73
C[C@@H]1CN([C@@H](C)CO)C(=O)c2cccc(NC(=O)Nc3ccc(C(F)(F)F)cc3)c2O[C@@H]1CN(C)CC1CC1 - - -
C[C@@H]1CN([C@H](C)CO)C(=O)c2cc(NC(=O)NC3CCCCC3)ccc2O[C@@H](C)CCCCO[C@H]1CN(C)C(=O)Nc1ccc2c(c1)OCO2 - . .
C[C@H]1CN([C@@H](C)CO)C(=O)Cc2cc(NS(=O)(=O)c3cn(C)cn3)ccc2O[C@H]1CN(C)Cc1ccncc1 - - -
C[C@@H]1CCCCO[C@H](CN(C)Cc2ccc(C(F)(F)F)cc2)[C@@H](C)CN([C@@H](C)CO)C(=O)c2cc(NC(=O)Nc3ccc(F)cc3)ccc2O1 - . .
Cc1ccc(S(=O)(=O)N(C)C[C@H]2OCCCC[C@@H](C)Oc3ccc(NC(=O)CCCN(C)C)cc3C(=O)N([C@@H](C)CO)C[C@@H]2C)cc1 - . .
COc1ccc(NC(=O)Nc2ccc3c(c2)CC(=O)N([C@@H](C)CO)C[C@H](C)[C@H](CN(C)Cc2ccc(Cl)c(Cl)c2)O3)cc1 . - 64
C[C@H]1CN([C@@H](C)CO)C(=O)c2cc(NC(=O)Nc3ccc(C(F)(F)F)cc3)ccc2O[C@H]1CN(C)Cc1ccc2c(c1)OCO2 . . 34
COc1ccc(NC(=O)Nc2ccc3c(c2)CC(=O)N([C@H](C)CO)C[C@H](C)[C@H](CN(C)C(=O)Nc2ccc(C(F)(F)F)cc2)O3)cc1 . - -
